MC4R antagonist – antagonists of human melanocortin 4 receptor (MC4R) | inhibition, % at 6.5 µM | MC4R-expressing cells, MTII-stimulated cAMP, LANCE TR-FRET | 0.48% of 360,000 active | P32245;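 active = inhibition above its plate's cutoff, the mean of tested wells on that plate plus 3 SD, cut at about 29% in these data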;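 also: 0% = Melanotan II alone and 100% = Melanotan II plus saturating MCL0020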
Target sequence (P32245 whole entry, looked up): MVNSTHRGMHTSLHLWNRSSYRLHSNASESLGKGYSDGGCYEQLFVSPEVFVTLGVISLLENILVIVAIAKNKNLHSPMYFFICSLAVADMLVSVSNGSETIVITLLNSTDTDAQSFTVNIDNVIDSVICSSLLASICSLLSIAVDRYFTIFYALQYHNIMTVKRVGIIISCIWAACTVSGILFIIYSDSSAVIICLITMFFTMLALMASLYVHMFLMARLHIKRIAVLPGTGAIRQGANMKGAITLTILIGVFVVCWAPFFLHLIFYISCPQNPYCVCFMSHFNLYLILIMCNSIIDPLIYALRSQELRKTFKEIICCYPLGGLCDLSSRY
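Material – human MC4R-expressing U2OS cells · Repeats – no replicates · Detection – TR-FRET with Eu-cAMP and labeled anti-cAMP, 671 nm · Times – compound 30 min, challenge 1 h, detection 1 h · Compound – single nominal compound dose of 6.5 µM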
EP2 antag – blocks the human prostaglandin E2 receptor EP2. inhibition, % at 25 µM. C6 glioma cells expressing human EP2, cAMP TR-FRET; cells stimulated with saturating PGE2. P43116. 0.52% of 260,000 active;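 active = percent inhibition above 40 after rounding to a whole number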;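 also: rat C6 glioma host cells with rolipram phosphodiesterase inhibitor present; the protocol text gives 20 µM as final concentration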
Target sequence (P43116 whole entry, looked up): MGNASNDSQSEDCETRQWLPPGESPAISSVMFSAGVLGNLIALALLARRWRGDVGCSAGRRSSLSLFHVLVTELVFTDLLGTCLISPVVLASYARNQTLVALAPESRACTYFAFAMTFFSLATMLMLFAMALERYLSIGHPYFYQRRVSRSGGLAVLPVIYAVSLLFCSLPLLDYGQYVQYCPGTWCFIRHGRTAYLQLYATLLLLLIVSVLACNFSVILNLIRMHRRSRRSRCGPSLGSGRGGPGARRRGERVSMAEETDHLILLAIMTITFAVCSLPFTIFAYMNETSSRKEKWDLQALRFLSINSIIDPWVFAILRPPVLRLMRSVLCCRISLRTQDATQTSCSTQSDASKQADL
Exocytosis inh – lytic granule exocytosis inhibition | TALL-104 LAMP-1 surface exposure, flow cytometry; cells stimulated with thapsigargin and PMA | inhibition, % at 10 µM | AID 651702 | 0.66% of 360,000 active;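 active = inhibition above about 55%, limit read from the data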
EP2 mod – modulators of human EP2 prostaglandin E2 receptor; induction, % at 25 µM; AID 940; 0.83% of 260,000 active; EP2-expressing cells, cAMP HTRF FRET, PGE2 co-stimulation;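 active = compounds whose cAMP rise, as percent of the full-agonist control response, exceeds 60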;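 also: rat C6 glioma line stably carrying human EP2 under a CMV promoter; the protocol text gives 20 µM as final concentration; 100% = response of wells given 1 µM PGE2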
MC4R ag barr – agonists of human melanocortin 4 receptor (MC4R) beta-arrestin. 0.98% of 360,000 active. U2OS MC4R beta-arrestin complementation, luminescence; percent of melanotan II response, DMSO zero. activation, % at 8.9 µM. P32245. AID 540308;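 active = activation above a per-plate cutoff, the mean activation of sample wells on that plate plus 3 SD, cut at about 8% in these data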
T cell modulator – T cell immune modulation candidate; AID 2052; 0.068% of 330,000 active; response (vesicle binding), % at 7 µM; 2C CD8+ T cell-vesicle binding, flow cytometry; hits give low values;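 active = response, share of CD8 T cells binding vesicles, and their 90th percentile fluorescence all below set limits, cut at about 80% in these data, passing the limit was not always enough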;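 also: values below 100% mean blocked vesicle binding to the CD8+ T cells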
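Benchmarks: naked versus QL9-loaded vesicles / Assay system: purified 2C TCR transgenic mouse naive CD8+ T cells / Technique: high-throughput flow cytometry with anti-B7-1 and anti-CD8 staining / Timing: Cell–vesicle co-incubation 1.5 h at 37 °C, staining 20 min on ice / Read-out: percent CD8+ FL2 mean versus row control / Probe or stimulus: QL9-loaded Drosophila micro-vesicles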
Exocytosis CP01 – lytic granule exocytosis inhibition; TALL-104 cells, LAMP-1 externalization, flow cytometry; stimulated with PMA plus thapsigargin; 11% of 1,500 active; shares compounds with Exocytosis inh; inhibition, % at 10 µM; AID 651954; in the data active = inhibition above about 60%;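 also: 0% = stimulated vehicle wells and 100% = unstimulated wells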
The depositor's hits bear a star; i = inactive; x = no result shown. Only some compounds are listed: those with a hit (about 2.6% of all), similar ones and a draw of the others.

SMILES | MC4R antagonist | EP2 antag | Exocytosis inh | EP2 mod | MC4R ag barr | T cell modulator | Exocytosis CP01
CCOC(=O)C1(CCOc2ccccc2)CCN(CCCn2cccn2)CC1 | -4 | 8 | 59* | -11 | -4 | 305 | -4
Cc1ccnc(NC(=O)C2CCN(S(=O)(=O)c3ccc(C)c(C)c3)CC2)c1 | 2 | x | 65* | x | 1 | 217 | -3
COc1ccc(/C=C2\SC(=S)N(CCC(=O)Nc3ccc(C(=O)O)cc3)C2=O)cc1 | 4 | x | 10 | x | -2 | 280 | x
O=C(CN1CCN(Cc2cccc3ccccc23)CC1)NCCc1ccccc1 | 16 | x | 78* | x | 2 | 197 | -13
Cc1ccc2c(c1)N(C(=O)CCC(=O)N1CCC(C(N)=O)CC1)CCO2 | 14 | x | 1 | x | 2 | 757 | x
CCOC(=O)C(C)(C)Sc1ncnc2nc[nH]c12 | 13 | 7 | -1 | 27 | 0 | 310 | x
CCCc1cc(CN2CCOCC2)c(O)c(CN2CCOCC2)c1O | 12 | x | 79* | x | -1 | x | 28
COc1cc(NC(=O)c2cccc3c2C(=O)N(C2CCCCC2)C3)cc(OC)c1OC | 1 | x | 94* | x | 1 | i | 12
CC12CCC(=O)N1c1ccccc1C(=O)N2c1ccccc1 (stereo not drawn) | -6 | 24 | -3 | 13 | 1 | 501 | x
N#CC1=C(N)Oc2cc(N)ccc2C1c1cccc(Br)c1 (stereo not drawn) | -12 | x | 72* | x | -3 | 115 | -11
CCCCOn1c(C)c(C(=O)OCC)c2c3nonc3ccc21 | 3 | 6 | 87* | x | -1 | 225 | 36
COc1cc2nc(Nc3ccc(F)cc3)nc(N)c2cc1OC | 8 | x | 65* | x | 1 | 282 | -11
COc1cc(NC(=O)c2ccno2)cc(C(=O)Nc2cccc(C(F)(F)F)c2)c1 | 4 | 18 | -10 | -29 | -2 | 168 | x
COc1cc(NC(=O)c2cc(-c3ccccc3Cl)on2)cc(OC)c1OC | -18 | 8 | 69* | -65 | -1 | 326 | -11
Cn1cnnc1SCc1ccc(C(=O)N/N=C(\CCC(=O)O)c2ccc(C(C)(C)C)cc2)cc1 | 6 | 9 | 0 | 11 | -2 | 294 | x
CC(C)(C)c1ccc(S(=O)(=O)NCCc2ccncc2)cc1 | -1 | 7 | -1 | 0 | -2 | 627 | x
COc1cccc(OC)c1C(=O)Oc1ccc2c(c1)O/C(=C\c1ccncc1)C2=O | 6 | 6 | 60* | 36 | 8.6* | 236 | 12
Cc1nc2c3cc(F)ccc3n(CCN3CCCCC3)c2s1 | -2 | -1 | 23 | 6 | -2 | 385 | x
Cc1oc(-c2ccc(Cl)cc2)nc1CS(=O)CC(=O)NCCCN1CCN(Cc2ccccc2)CC1 (stereo not drawn) | 4 | x | 75* | x | -1 | 314 | -8
COc1ccc(OCCN2CCC(C(=O)NC(c3ccc(Cl)cc3)c3cccnc3)CC2)cc1 (stereo not drawn) | 3 | x | -5 | x | -1 | x | x
Cc1ccc(Nc2c([N+](=O)[O-])ccc3nonc23)c(C)c1 | 0 | x | -9 | x | 1 | 229 | x
CCc1[nH]n2c(=O)c3c(nc2c1-c1ccccc1)CCC3 | x | x | x | 13 | x | x | x
CC[C@H](CCC(C)[C@H]1CCC2C3CCC4C[C@@H](O)CC[C@]4(C)C3CC[C@@]21C)C(C)C (stereo partly drawn) | x | 7 | x | 16 | x | x | x
O=C(CSCc1ccccc1Br)N/N=C/c1ccc2c(c1)OCO2 | 6 | 5 | -1 | -22 | -1 | 270 | x
COc1ccc(OC)c(Nc2c3ccccc3nc3ccccc23)c1 | -6 | x | 67* | x | -1 | 38 | -2
SMILES | MC4R antagonist | EP2 antag | Exocytosis inh | EP2 mod | MC4R ag barr | T cell modulator | Exocytosis CP01
O=c1c(Cl)c2oc3ccccc3nc-2c2ccccc12 | -4 | 5 | 102* | -16 | -1 | 584 | 77*
CCCN(CCC)S(=O)(=O)c1cccc(-c2csc(C)n2)c1 | 15 | 12 | 59* | 38 | 1 | 261 | -5
CCCCN(CCCC)c1nc(-c2ccncc2)nc2ccccc12 | 13 | 8 | 93* | 68* | -1 | 615 | 68*
O=C(CSc1nnnn1-c1ccccc1)Nc1nsc(-c2ccccc2)n1 | 4 | 5 | 1 | -40 | 0 | 192 | x
O=C(NNC(=O)c1ccc(F)cc1)C(=O)N1CCCCC1 | 1 | 7 | 4 | -10 | -1 | 310 | x
O=C(NCCN1CCOCC1)c1ccccc1Cl | -2 | 14 | 12 | 10 | 0 | 229 | x
Cc1ccc(Nc2nc(NCCO)c3ccccc3n2)cc1C | -1 | x | 58* | x | 3 | 402 | -2
CCOc1ccc2nc(SC3CC(=O)N(c4ccc(OC)cc4OC)C3=O)sc2c1 (stereo not drawn) | 22 | 8 | 62* | -40 | 0 | 57 | 15
CCOC(=O)C1(CCOc2ccccc2)CCN(Cc2cccc(OC)c2OC)CC1 | -2 | x | 75* | x | 2 | 255 | -10
COC(=O)C1=C(C)N(Cc2ccco2)C(=O)N[C@@H]1c1ccc(Br)cc1 | 5 | 2 | 56* | x | 0 | 679 | -4
CC(=O)Nc1cccc(C(=O)OCc2ccc([N+](=O)[O-])cc2)c1 | -4 | 6 | 18 | -24 | -1 | 376 | x
CCCc1cc(=O)[nH]c(SCc2cccc(C)c2)n1 | 4 | 8 | -1 | 32 | 4 | 198 | x
COc1ccc(Cl)cc1C(=O)Nc1ccccc1N1CCCCC1 | 9 | x | 57* | x | -2 | 462 | -4
O=C(NCc1ccccn1)C1Nc2ccc(C(F)(F)F)cc2C2C=CCC12 (stereo not drawn) | 5 | 11 | 64* | x | 0 | 464 | -15
CCOc1ccc(CN(C)CC(O)COC(c2ccc(OC)cc2)c2ccc(OC)cc2)cc1 (stereo not drawn) | 1 | x | 69* | x | 3 | 196 | 4
COc1ccc2nc3c(c(-c4ccccc4)c2c1)CCC3 | -3 | 13 | 66* | 42 | -1 | x | 3
C/C(=N\NC(=O)c1nnn(-c2nonc2N)c1CN(C)c1ccccc1)c1ccccc1O | -1 | x | 1 | x | 0 | 255 | x
Cc1ccc(Nc2cc(C)nc(-c3ccccc3O)n2)cc1 | -13 | 8 | 3 | 29 | 0 | 656 | x
CCCCCCc1c(O)c2ccccc2[nH]c1=O | 1 | 7 | -1 | 16 | -2 | 378 | x
O=C1c2cc([N+](=O)[O-])ccc2-c2cc(Cl)c(NC(=O)C(F)(F)F)cc21 | -3 | x | 1 | x | -1 | x | x
CN(C)S(=O)(=O)c1ccc(C(=O)NCCN2C(=O)S/C(=C\c3cccnc3)C2=O)cc1 | 10 | 11 | -2 | 3 | 0 | 893 | x
Cc1ccc(C)c(N2CCN(C(=O)c3ccc(CS(=O)Cc4cccc(Cl)c4)o3)CC2)c1 (stereo not drawn) | -2 | x | 58* | x | 0 | 224 | -5
COc1ccc(C(CNC(=O)c2cc3ccccc3o2)N2CCCC2)cc1 (stereo not drawn) | 1 | x | -2 | x | -3 | 449 | x
